Data published in ChEMBL document CHEMBL4765236, “Insights into the Antimicrobial Activity and Cytotoxicity of Engineered α-Helical Peptide Amphiphiles” (J Med Chem, 2016).
Converted amounts (≈) assume the structure as drawn. Where a SMILES comes first, the peptide text is derived from it. Bridges are numbered along the chain shown (N, C = ends). [ ]: non-standard residue; d: D form. The star is where a group is joined. X1 = CC[C@H](C)CCCCC(=O)*; Dab = NCC[C@H](N)C(=O)O

What was measured:
Escherichia coli [1] = assay: Antibacterial activity against Escherichia coli O157:H7 CICC 21530 assessed as bacterial growth inhibition incubated for 18 to 24 hrs by microtiter broth dilution method; format: functional; settings: time 18-24 hrs
In short: (§1)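 Log-phase bacteria grown at 37 °C in MHB, diluted to 10^5 CFU/mL, mixed 1:1 with serial peptide dilutions (peptide diluted in 0.01% acetic acid, 0.2% BSA); 37 °C for 18-24 h. MIC read by OD492 as lowest concentration giving no growth; mean of 3-5 independent experiments.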

Escherichia coli [2] = assay: Antibacterial activity against Escherichia coli ATCC 25922 assessed as bacterial growth inhibition incubated for 18 to 24 hrs by microtiter broth dilution method; format: functional; settings: time 18-24 hrs
In short: (§2)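 Log-phase cells (grown overnight at 37 °C, subcultured in MHB) diluted to 10^5 CFU/mL in MHB and mixed 1:1 with serial peptide dilutions prepared in 0.01% acetic acid/0.2% BSA. Incubated 37 °C for 18-24 h. MIC is the lowest concentration giving no growth by OD492. Reported as the average of 3-5 independent experiments.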

Escherichia coli [3] = assay: Antibacterial activity against Escherichia coli ATCC 35150 assessed as bacterial growth inhibition incubated for 18 to 24 hrs by microtiter broth dilution method; format: functional; settings: time 18-24 hrs; in short: as §2
Salmonella paratyphi [4] = assay: Antibacterial activity against Salmonella paratyphi A CICC 20501 assessed as bacterial growth inhibition incubated for 18 to 24 hrs by microtiter broth dilution method; format: functional, Salmonella enterica subsp. enterica serovar Paratyphi A; settings: Salmonella enterica, time 18-24 hrs; in short: as §1
[5] = test system: Salmonella enterica subsp. enterica serovar Paratyphi B; assay: Antibacterial activity against Salmonella paratyphi B CICC 21495 assessed as bacterial growth inhibition incubated for 18 to 24 hrs by microtiter broth dilution method; format: functional; settings: time 18-24 hrs; in short: as §1
Salmonella paratyphi [6] = assay: Antibacterial activity against Salmonella paratyphi C CICC 21512 assessed as bacterial growth inhibition incubated for 18 to 24 hrs by microtiter broth dilution method; format: functional; settings: Salmonella enterica, time 18-24 hrs; in short: as §1
Shigella flexneri = assay: Antibacterial activity against Shigella flexneri CMCC 51571 assessed as bacterial growth inhibition incubated for 18 to 24 hrs by microtiter broth dilution method; format: functional; settings: time 18-24 hrs; in short: as §2
Salmonella enterica = assay: Antibacterial activity against Salmonella choleraesuis ATCC 13312 assessed as bacterial growth inhibition incubated for 18 to 24 hrs by broth dilution method; format: functional; settings: time 18-24 hrs; in short: as §1
Salmonella typhimurium = assay: Antibacterial activity against Salmonella typhimurium CMCC 51005 assessed as bacterial growth inhibition incubated for 18 to 24 hrs by microtiter broth dilution method; format: functional, Salmonella enterica subsp. enterica serovar Typhimurium; settings: Salmonella enterica, time 18-24 hrs; in short: as §2
Salmonella enteritidis = assay: Antibacterial activity against Salmonella enteritidis CICC 21527 assessed as bacterial growth inhibition incubated for 18 to 24 hrs by microtiter broth dilution method; format: functional, Salmonella enterica subsp. enterica serovar Enteritidis; settings: Salmonella enterica, time 18-24 hrs; in short: as §2
Vibrio parahaemolyticus = assay: Antibacterial activity against Vibrio parahaemolyticus CICC 21617 assessed as bacterial growth inhibition incubated for 18 to 24 hrs by broth dilution method; format: functional; settings: time 18-24 hrs; in short: as §2
Staphylococcus aureus [7] = assay: Antibacterial activity against Staphylococcus aureus GIM 1.160 assessed as bacterial growth inhibition incubated for 18 to 24 hrs by microtiter broth dilution method; format: functional; settings: time 18-24 hrs; in short: as §2
Bacillus cereus = assay: Antibacterial activity against Bacillus cereus CMCC 63301 assessed as bacterial growth inhibition incubated for 18 to 24 hrs by microtiter broth dilution method; format: functional; settings: time 18-24 hrs; in short: as §2
Micrococcus luteus = assay: Antibacterial activity against Micrococcus luteus CMCC 28001 assessed as bacterial growth inhibition incubated for 18 to 24 hrs by microtiter broth dilution method; format: functional; settings: time 18-24 hrs; in short: as §2
Bacillus pumilus = assay: Antibacterial activity against Bacillus pumilus CMCC 63202 assessed as bacterial growth inhibition incubated for 18 to 24 hrs by microtiter broth dilution method; format: functional; settings: time 18-24 hrs; in short: as §2
Pseudomonas fluorescens = assay: Antibacterial activity against Pseudomonas fluorescens CICC 21620 assessed as bacterial growth inhibition incubated for 18 to 24 hrs by microtiter broth dilution method; format: functional; settings: time 18-24 hrs; in short: as §2
Staphylococcus aureus [8] = assay: Antibacterial activity against methicillin resistant Staphylococcus aureus ATCC 43300 assessed as bacterial growth inhibition incubated for 18 to 24 hrs by microtiter broth dilution method; format: functional; settings: time 18-24 hrs; in short: as §1
Candida albicans = assay: Antifungal activity against Candida albicans ATCC 10231 assessed as fungal growth inhibition incubated for 18 to 24 hrs by microtiter broth dilution method; format: functional; settings: time 18-24 hrs; in short: as §2
Erythrocyte = assay: Hemolytic activity against human red blood cells assessed as concentration required to cause 10% hemoglobin release measured after 1 hr by microplate reader analysis; format: ADME, cell-based
In short: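 Fresh heparinized human RBCs washed three times in 10 mM PBS pH 7.4 and resuspended to about 1% (v/v) (5.4 × 10^8 cells/mL). Mixed 1:1 with peptide in PBS for 1 h at 37 °C, then centrifuged. Supernatant hemoglobin read at A540. PBS set as 0% and 0.1% Triton X-100 as 100% hemolysis. MHC is the concentration causing 10% hemolysis.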

Staphylococcus aureus [9] = assay: Antibacterial activity against Staphylococcus aureus ATCC 29213 assessed as bacterial growth inhibition incubated for 18 to 24 hrs by microtiter broth dilution method; format: functional; settings: time 18-24 hrs; in short: as §2
Listeria monocytogenes [10] = assay: Antibacterial activity against Listeria monocytogenes CICC 21662 assessed as bacterial growth inhibition incubated for 18 to 24 hrs by microtiter broth dilution method; format: functional; settings: time 18-24 hrs; in short: as §2
Listeria monocytogenes [11] = assay: Antibacterial activity against Listeria monocytogenes CICC 21633 assessed as bacterial growth inhibition incubated for 18 to 24 hrs by microtiter broth dilution method; format: functional; settings: time 18-24 hrs; in short: as §2
[12] = Therapeutic index, ratio of MHC10 for human RBC to geometric mean of peptide MIC for Escherichia coli O157:H7 CICC 21530; format: toxicity; settings: human red blood cells (RBC), pooled result: one value given for 11 cell lines, strains, targets or settings, read-out: TI
In short: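 Therapeutic index = MHC (peptide concentration giving 10% hemolysis of human RBCs, 1 h, 37 °C, A540) divided by geometric mean of MICs from broth microdilution (10^5 CFU/mL in MHB, 37 °C, 18-24 h, OD492).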

SMILES | MIC (Escherichia coli [1]) [µM] | MIC (Escherichia coli [2]) [µM] | MIC (Escherichia coli [3]) [µM] | MIC (Salmonella paratyphi [4]) [µM] | MIC [5] [µM] | MIC (Salmonella paratyphi [6]) [µM] | MIC (Shigella flexneri) [µM] | MIC (Salmonella enterica) [µM] | MIC (Salmonella typhimurium) [µM] | MIC (Salmonella enteritidis) [µM] | MIC (Vibrio parahaemolyticus) [µM] | MIC (Staphylococcus aureus [7]) [µM] | MIC (Bacillus cereus) [µM] | MIC (Micrococcus luteus) [µM] | MIC (Bacillus pumilus) [µM] | MIC (Pseudomonas fluorescens) [µM] | MIC (Staphylococcus aureus [8]) [µM] | MIC (Candida albicans) [µM] | MHC10 (Erythrocyte) [µM] | also measured
CN[C@H](CC(C)C)C(=O)N[C@H]1C(=O)N[C@@H](CC(N)=O)C(=O)N[C@H]2C(=O)N[C@H]3C(=O)N[C@H](C(=O)N[C@H](C(=O)O)c4cc(O)cc(O)c4-c4cc3ccc4O)[C@H](O)c3ccc(c(Cl)c3)Oc3cc2cc(c3O[C@@H]2O[C@H](CO)[C@@H](O)[C@H](O)[C@H]2O[C@H]2C[C@](C)(N)[C@H](O)[C@H](C)O2)Oc2ccc(cc2Cl)[C@H]1O [VANCOMYCIN] | > 88.3 | 88.3 (≈ 128 µg/mL) | > 88.3 | > 88.3 | 88.3 (≈ 128 µg/mL) | 88.3 (≈ 128 µg/mL) | 88.3 (≈ 128 µg/mL) | > 88.3 | > 88.3 | 44.2 (≈ 64 µg/mL) | 88.3 (≈ 128 µg/mL) | 1.38 (≈ 2 µg/mL) | 0.17 (≈ 0.246 µg/mL) | 0.69 (≈ 1 µg/mL) | 0.35 (≈ 0.507 µg/mL) | 0.35 (≈ 0.507 µg/mL) | 1.38 (≈ 2 µg/mL) | > 88.3 | > 88.32 | –
CC[C@H](C)CCCCC(=O)N[C@@H](CCN)C(=O)N[C@H](C(=O)N[C@@H](CCN)C(=O)N[C@H]1CCNC(=O)[C@H]([C@@H](C)O)NC(=O)[C@H](CCN)NC(=O)[C@H](CCN)NC(=O)[C@H](CC(C)C)NC(=O)[C@@H](Cc2ccccc2)NC(=O)[C@H](CCN)NC1=O)[C@@H](C)O (X1-[Dab]T[Dab][Dab][Dab][dF]L[Dab][Dab]T; lactam 4-C) | 3.07 (≈ 3.69 µg/mL) | 0.38 (≈ 0.457 µg/mL) | 1.54 (≈ 1.85 µg/mL) | 0.77 (≈ 0.927 µg/mL) | 1.54 (≈ 1.85 µg/mL) | 3.07 (≈ 3.69 µg/mL) | 0.77 (≈ 0.927 µg/mL) | 1.54 (≈ 1.85 µg/mL) | 0.77 (≈ 0.927 µg/mL) | 1.54 (≈ 1.85 µg/mL) | 0.77 (≈ 0.927 µg/mL) | 49.2 (≈ 59.2 µg/mL) | 49.2 (≈ 59.2 µg/mL) | > 98.3 | 49.2 (≈ 59.2 µg/mL) | 49.2 (≈ 59.2 µg/mL) | > 98.3 | 49.2 (≈ 59.2 µg/mL) | > 98.34 | MIC (Staphylococcus aureus [9]): 49.2 µM (≈ 59.2 µg/mL); MIC (Listeria monocytogenes [10]): 24.6 µM (≈ 29.6 µg/mL); MIC (Listeria monocytogenes [11]): 12.3 µM (≈ 14.8 µg/mL); selectivity ratio [12]: 165
